Results: ChEMBL document CHEMBL3734652, “Pyrrolo[3,4-c]pyridine-1,3(2H)-diones: A Novel Antimycobacterial Class Targeting Mycobacterial Respiration” (J Med Chem, 2015)
In brackets after ≈: the same amount, converted by molar mass.

Key:
[1] = system: Mycobacterium tuberculosis; assay: Antimicrobial activity against GFP expressing recombinant Mycobacterium tuberculosis H37RvMA under GAST/Fe medium assessed as growth inhibition after 14 days by broth microdilution method; type: functional; details: 336 h
[2] = system: Mycobacterium tuberculosis; assay: Antimicrobial activity against Mycobacterium tuberculosis H37RvMA under GAST/Fe medium assessed as growth inhibition after 14 days by alamar blue assay; type: functional; details: 336 h
Outline: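 Broth microdilution in GAST/Fe medium against fully virulent Mtb H37RvMa or its derived strains (cytochrome bd oxidase deletion ΔcydKO; qcrB Ala317Thr point mutant). Plates were incubated 14 days, growth was read by Alamar Blue, and MIC90 was taken as the potency value.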

[3] = Kinetic solubility in FaSSIF at pH 6.5 after 2 hours at 25 degC by shake flask method; type: physicochemical; details: read-out: Kinetic_solubility
Vero = assay: Cytotoxicity against African green monkey Vero cells assessed as cell viability by MTT assay; type: cell-based; details: Chlorocebus sabaeus
Outline: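 VERO kidney epithelial cells from African green monkey were exposed to compounds at concentrations up to 100 μM, and IC₅₀ was reported.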

[4] = system: Mycobacterium tuberculosis; assay: Antimicrobial activity against GFP expressing recombinant Mycobacterium tuberculosis H37RvMA under 7H9 medium assessed as growth inhibition after 14 days by broth microdilution method; type: functional; details: 336 h
Liver microsome [5] = assay: Intrinsic clearance in human liver microsomes assessed per mg of protein at 0.1 uM by LC-MS/MS method in presence or absence of NADPH; type: ADME
Liver microsome [6] = assay: Intrinsic clearance in rat liver microsomes assessed per mg of protein at 0.1 uM by LC-MS/MS method in presence or absence of NADPH; type: ADME
[7] = Intrinsic clearance in mouse liver microsomes assessed per mg of protein at 0.1 uM by LC-MS/MS method in presence or absence of NADPH; type: ADME
[8] = Metabolic stability in human liver S9 fractions assessed as residual compound at 0.1 uM after 40 mins by LC-MS/MS method in presence or absence of NADPH; type: ADME; details: read-out: Stability
[9] = Half life in human plasma at 0.1 uM by LC-MS/MS method; type: ADME, cell-free
[10] = Octanol-phosphate buffer partition coefficient, log D of the compound at 100 uM at pH 7.4 after 3 hrs by shake flask method; type: physicochemical
Liver = assay: Drug metabolism in BALB/c mouse liver microsomes assessed as formation of 7-Amino-2-benzyl-4-methyl-1,3-dioxo-2,3-dihydro-1H-pyrrolo-[3,4-c]pyridine-6-carboxylic Acid at 10 uM after 1 hr by LC-MS analysis in absence of NADPH; type: ADME
[11] = Metabolic stability in human liver microsomes assessed as residual compound at 0.1 uM after 30 mins by LC-MS/MS method in presence or absence of NADPH; type: ADME; details: read-out: Stability
[12] = Metabolic stability in rat liver microsomes assessed as residual compound at 0.1 uM after 30 mins by LC-MS/MS method in presence or absence of NADPH; type: ADME; details: read-out: Stability
[13] = Metabolic stability in mouse liver microsomes assessed as residual compound at 0.1 uM after 30 mins by LC-MS/MS method in presence or absence of NADPH; type: ADME; details: read-out: Stability
[14] = system: Mycobacterium tuberculosis; assay: Antimicrobial activity against clinical isolates of Mycobacterium tuberculosis SAWC 2371 Haarlem under 7H9 medium assessed as growth inhibition after 14 days by alamar blue assay; type: functional; details: 336 h
[15] = system: Mycobacterium tuberculosis; assay: Antimicrobial activity against clinical isolates of Mycobacterium tuberculosis SAWC 3385 Cas1/Delhi under 7H9 medium assessed as growth inhibition after 14 days by alamar blue assay; type: functional; details: 336 h
[16] = system: Mycobacterium tuberculosis; assay: Antimicrobial activity against clinical isolates of Mycobacterium tuberculosis SAWC 3906 Atyp-beijing under 7H9 medium assessed as growth inhibition after 14 days by alamar blue assay; type: functional; details: 336 h
Plasma = assay: Drug metabolism in C57/BL6 mouse plasma assessed as formation of 7-Amino-2-benzyl-4-methyl-1,3-dioxo-2,3-dihydro-1H-pyrrolo-[3,4-c]pyridine-6-carboxylic Acid by LC-MS analysis in absence of NADPH; type: ADME, cell-free
[17] = system: Mycobacterium tuberculosis; assay: Drug metabolism in supernatant of Mycobacterium tuberculosis assessed as formation of 7-Amino-2-benzyl-4-methyl-1,3-dioxo-2,3-dihydro-1H-pyrrolo-[3,4-c]pyridine-6-carboxylic Acid in absence of NADPH; type: ADME, organism-based
[18] = system: Mycobacterium tuberculosis; assay: Antimicrobial activity against clinical isolates of Mycobacterium tuberculosis SAWC 3933 LCC under 7H9 medium assessed as growth inhibition after 14 days by alamar blue assay; type: functional; details: 336 h

Structure (SMILES) | MIC90 [1] [µM] | MIC90 [2] [µM] | solubility kinetic at 2 h [3] [µM] | IC50 (Vero) [µM] | MIC90 [4] [µM] | MIC90 [14] [µM] | MIC90 [15] [µM] | MIC90 [16] [µM] | further results
Cc1noc(-c2nc(C)c3c(c2N)C(=O)N(Cc2cccc(OC(F)(F)F)c2)C3=O)n1 | 0.052 | 0.0637 (≈ 0.0276 µg/mL) | 6.3 (≈ 2.73 µg/mL) | > 100 | > 20 |  |  |  | CLint (Liver microsome [5]): 15.4 µL/min/mg; CLint (Liver microsome [6]): 32.4 µL/min/mg; CLint [7]: 65.7 µL/min/mg; remaining at 40 min, 0.1 µM [8]: 93%; half-life at 0.1 µM [9]: > 6 h; logD at 3 h, 100 µM [10]: 3.64
CCOC(=O)c1nc(C)c2c(c1N)C(=O)N(Cc1ccccc1)C2=O | 0.132 | < 0.156 | < 5 | > 100 | > 20 | < 0.08 | < 0.08 | < 0.08 | Drug metabolism (Liver): metabolite_detected; remaining at 0.5 h, 0.1 µM [11]: 14%; remaining at 0.5 h, 0.1 µM [12]: 19%; remaining at 0.5 h, 0.1 µM [13]: 18%; Drug metabolism (Plasma): metabolite_detected; Drug metabolism [17]: metabolite_detected
COc1cccc(CN2C(=O)c3c(C)nc(-c4nc(C)no4)c(N)c3C2=O)c1 |  | < 0.156 | < 5 |  |  | 0.3 (≈ 0.114 µg/mL) | 0.075 (≈ 0.0285 µg/mL) | 0.075 (≈ 0.0285 µg/mL) | MIC90 [18]: 0.15 µM (≈ 0.0569 µg/mL)
